In ChEMBL document CHEMBL2146477, “Antimicrobial Activity of Adenine-Based Inhibitors of NAD(+)-Dependent DNA Ligase” (ACS Med Chem Lett, 2012):
≈ marks a conversion by molar mass, not a printed value.

How the values were obtained:
[1] = Inhibition of NAD-dependent LigA in Streptococcus pneumoniae SPN100 after 20 mins by FRET assay
Summary of the method: (§1)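 LigA enzyme assay with NAD+ at a low multiple of its Km (around 1–10 μM). Percent inhibition was measured at 2-fold serial dilutions of compound, and IC50 was interpolated. The reported value is the geometric mean of at least 2 determinations.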

Streptococcus pneumoniae [2] = test: Antibacterial activity against Streptococcus pneumoniae SPN100 by NCCLS broth microdilution method; assay type: functional
Haemophilus influenzae [3] = test: Antibacterial activity against Haemophilus influenzae HIN102 overexpressing LigA by NCCLS broth microdilution method; assay type: functional
Summary of the method: (§2)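 MIC measured on the LigA-overexpressing strain, in duplicate on different days. The reported MIC is the geometric mean of the two. The maximum test concentration was 64 μg/mL.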

Haemophilus influenzae [4] = test: Antibacterial activity against AcrABTolC deficient Haemophilus influenzae HIN101 by NCCLS broth microdilution method; assay type: functional
[5] = Inhibition of NAD-dependent LigA in AcrABTolC deficient Haemophilus influenzae HIN101 after 20 mins by FRET assay; summary of the method: as §1
Haemophilus influenzae [6] = test: Ratio of MIC for AcrABTolC deficient Haemophilus influenzae HIN101 to MIC for Haemophilus influenzae HIN102 overexpressing LigA; assay type: functional
Summary of the method: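 MICs for parental HIN101 and isogenic LigA-overexpressing HIN102 were each run in duplicate on different days, up to 64 μg/mL, using geometric-mean values. A difference of at least 4-fold on both occasions was taken to mean the LigA mode of action in the parental strain.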

Streptococcus pneumoniae [7] = test: Antibacterial activity against Streptococcus pneumoniae SPN102 overexpressing LigA by NCCLS broth microdilution method; assay type: functional; summary of the method: as §2
Streptococcus pneumoniae [8] = test: Ratio of MIC for Streptococcus pneumoniae SPN102 to MIC for Streptococcus pneumoniae SPN100

| SMILES | IC50 [1] | MIC (Streptococcus pneumoniae [2]) | MIC (Haemophilus influenzae [3]) | MIC (Haemophilus influenzae [4]) | IC50 [5] | Ratio (Haemophilus influenzae [6]) | MIC (Streptococcus pneumoniae [7]) | Ratio (Streptococcus pneumoniae [8]) |
| --- | --- | --- | --- | --- | --- | --- | --- | --- |
| Nc1nc(OC2CCC3CCCCC3C2)nc2c1ncn2C1CCCO1 (stereo not given) | 60 nM | 2 µg/mL (≈ 5.6 µM) | 8 µg/mL (≈ 22.4 µM) | 8 µg/mL (≈ 22.4 µM) | 860 nM | 16 |  |  |
| C[C@H]1O[C@@H](n2cnc3c(N)nc(OC4CCC5CCCCC5C4)nc32)[C@H](O)[C@@H]1O (stereo not given in full) | 40 nM | 0.5 µg/mL (≈ 1.24 µM) | 32 µg/mL (≈ 79.3 µM) | 8 µg/mL (≈ 19.8 µM) | 260 nM | 16 |  |  |
| C[C@H]1O[C@@H](n2cnc3c(N)nc(OCC45CC6CC(CC(C6)C4)C5)nc32)[C@H](O)[C@@H]1O | 200 nM | 2 µg/mL (≈ 4.81 µM) |  | 32 µg/mL (≈ 77 µM) | 1700 nM |  |  |  |
| Nc1nc(OC2CCC3CCCCC3C2)nc2c1ncn2[C@@H]1O[C@H](CO)[C@@H](O)[C@H]1O (stereo not given in full) | 80 nM | 1 µg/mL (≈ 2.38 µM) |  | 16 µg/mL (≈ 38.1 µM) | 400 nM |  |  |  |
| C[C@H]1O[C@@H](n2cnc3c(N)nc(OC4CCCC4)nc32)[C@H](O)[C@@H]1Oc1ccccc1 | 50 nM | 2 µg/mL (≈ 4.86 µM) |  | 64 µg/mL (≈ 156 µM) | 1300 nM |  |  |  |
| Nc1nc(OC2CCCC2)nc2c1ncn2[C@@H]1O[C@H](CO)[C@@H](F)[C@H]1O | 100 nM | 4 µg/mL (≈ 11.3 µM) | > 64 µg/mL | 8 µg/mL (≈ 22.6 µM) | 300 nM | 16 | > 64 µg/mL | 64 |
| C[C@H]1O[C@@H](n2cnc3c(N)nc(OC4CCCC4)nc32)[C@H](O)[C@@H]1CC1CCCCC1 | 300 nM | 16 µg/mL (≈ 38.5 µM) |  |  |  |  | 16 µg/mL (≈ 38.5 µM) | 64 |
| Nc1nc(OC2CCC3CCCC3C2)nc2c1ncn2C1CCCO1 (stereo not given) | 200 nM | 4 µg/mL (≈ 11.6 µM) |  |  |  |  | 32 µg/mL (≈ 93.2 µM) | 64 |
